Laboratory results published in BindingDB's records for doi:10.1021/jm950797i (Medichem Research, 1996).

How the values were obtained:
[1] = target: T1, Gag-Pol polyprotein [489-587] (Human immunodeficiency virus 1, UniProt P04585); assay: Inhibitory activity against TIBO-resistant HIV-1 RT Nucleic Acid polymerase
T1 construct: 489-587

[2] = target: T1, Gag-Pol polyprotein [489-587]; assay: Inhibitory activity against RNA-dependent DNA polymerase (RDDP) of HIV-1 RT Nucleic Acid polymerase
Procedure, shortened: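 Purified dimeric (p66/p51) HIV-1 RT (0.08 µg) in pH 8.0 Tris-HCl with KCl, MgCl2, DTT, glutathione, EGTA and BSA. Template-primer was 41 µM poly(rA) with 9.5 µM oligo(dT), plus 20 µM TTP and [3H]TTP. Incubated 1 h at 37 °C, stopped at 80 °C, and counted on filters. Prescreened at 200 µg/mL; IC50 taken from 10 half-log doses in duplicate.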

[3] = target: T1, Gag-Pol polyprotein [489-587]; assay: Inhibitory activity against DNA -dependent DNA polymerase (DDDP) of HIV-1 RT Nucleic Acid polymerase
Procedure, shortened: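 Dimeric (p66/p51) HIV-1 RT in the RT buffer, reacted 1 h at 37 °C. Template was activated calf thymus DNA (final 20 µg/mL), with dATP, dCTP and dGTP each at final 50 µM plus 5 µCi [3H]TTP. Acid-insoluble label was counted by scintillation. Prescreened at 200 µg/mL, then 10 half-log concentrations in duplicate; IC50 read from dose-response curves.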

Compound	IC50 [1] [µM]	IC50 [2] [µM]	IC50 [3] [µM]
CCCc1cc(=O)oc2c3c(c4c(c12)OC(C)(C)C=C4)O[C@@H](C)C(C)[C@@H]3O (stereo partly drawn) [(10S,12S)-12-Hydroxy-6,6,10,11-tetramethyl-4-propyl-11,12-dihydro-6H,10H-dipyrano[2,3-f;2',3'-h]chromen-2-one]	17.6	0.97	0.7
CCCc1cc(=O)oc2c3c(c4c(c12)OC(C)(C)C=C4)O[C@@H](C)[C@H](C)[C@@H]3O		27.8	156
CCCc1cc(=O)oc2c3c(c4c(c12)OC(C)(C)C=C4)O[C@H](C)[C@@H](C)[C@@H]3O [(10R,11S,12S)-12-Hydroxy-6,6,10,11-tetramethyl-4-propyl-11,12-dihydro-6H,10H-dipyrano[2,3-f;2',3'-h]chromen-2-one]	10.1		0.38
